Data from the M2OR odorant receptor database.

Each compound was assayed against T1, OR2W3 (Homo sapiens) (UniProt Q7Z3T1). Conditions: stereoisomer not certain.
T1 sequence (whole entry): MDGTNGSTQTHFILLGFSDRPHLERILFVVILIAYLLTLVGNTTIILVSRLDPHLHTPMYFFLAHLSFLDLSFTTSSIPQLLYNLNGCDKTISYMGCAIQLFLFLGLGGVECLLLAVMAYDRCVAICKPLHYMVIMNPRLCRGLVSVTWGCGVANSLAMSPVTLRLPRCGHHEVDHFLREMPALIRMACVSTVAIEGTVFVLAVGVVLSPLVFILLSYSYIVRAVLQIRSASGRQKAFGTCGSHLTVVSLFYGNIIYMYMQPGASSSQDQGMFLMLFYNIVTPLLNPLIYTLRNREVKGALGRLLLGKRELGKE
Procedure, shortened: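 Transient luciferase assays in mammalian cell lines were common, though methods varied by source. The values come from published papers and their supplementary material, with extra details from the original authors when needed. Responsive refers to a measured signal the original authors judged statistically different from baseline, and non-responsive (inactive) to the remainder.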
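Also: active if original authors judged signal statistically different from baseline.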

Row | SMILES | odorant receptor agonist call
1 | CCCCCCCCCCCC(=O)O | inactive
2 | CC(O)C(=O)[O-].[H+] (stereo unspecified) | inactive
3 | CCCCCCCCCCCCCCCC(=O)OCC | inactive
4 | CCC(O)CC | inactive
5 | Cc1ccc(C(C)C)cc1 | inactive
6 | C=C(C)C1CC=C(C)CC1 (stereo unspecified) | inactive
7 | CCCCCCCCCCCCCC(=O)OC | inactive
8 | CC(C)=CCCC(C)=CCCC(C)=CCO | inactive
9 | CC1=CCC2CC1C2(C)C (stereo unspecified) | inactive
10 | CCCCCCCCCCCCCCCC(=O)OC | inactive
11 | Cc1cccc(C)c1C | inactive
12 | CCCCOCC(C)O (stereo unspecified) | inactive
13 | CCCCCCCCCC(=O)OC | inactive
14 | CCCCCCCCCCCCCCCC(=O)[O-].[H+] | inactive
15 | CCCCCCCCCCCCO | inactive
16 | CCC(=O)O | inactive
17 | CCCCCCCCCCCCCC(=O)O | inactive
18 | CCCCCCCCCCCCCC(=O)OCC | inactive

Row | SMILES | odorant receptor agonist call
19 | CCCCCCCC(=O)OC | inactive
20 | CC(C)=CCCC(C)=CCO | inactive
21 | CCCCCCCCO | inactive
22 | CCCCCCCCCC(=O)OCC | inactive
23 | CCCCCCCCCCCCCCCCCC(=O)OCC | inactive
24 | CCCCCCCCCCCCCCC(=O)O | inactive
25 | CCCC(=O)CC | inactive
26 | CCCO | inactive
27 | CCCCCCCCCCCCCCCCCC(=O)[O-].[H+] | inactive
28 | CCCCCCCCCCCC(=O)OCC | inactive
29 | CC(=O)O | inactive
30 | CCC(C)CO (stereo unspecified) | inactive
31 | CCCCCCCCCCCCCCCCCC(=O)OC | inactive
32 | O=c1ccc2ccccc2o1 | inactive
33 | CCCCC(=O)C(C)=O | inactive
34 | Cc1cnc(C)cn1 | inactive
35 | CCCCCCCCCCCC(=O)OC | inactive
36 | CCCCCCCC(=O)OCC | inactive
